Holding throughout (assay type): functional, cell-based
Assay [1] in a line: Cytotoxicity against human BCG823 cells assessed as cell growth inhibition after 72 hrs by MTT assay. The note with it: BCG823, 72 h. A digest of the protocol:
(§1)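 MTT growth assay in human cancer lines (MCF-7, HepG2, BGC-823, HeLa, A549), 72 h after treatment; 5-fluorouracil as reference. IC50 (μg/mL) taken as concentration giving 50% growth inhibition versus untreated control.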

The next assay concerns HepG2. Kind of assay: Cytotoxicity against human HepG2 cells assessed as cell growth inhibition after 72 hrs by MTT assay. The following applies: HepG2, 72 h. In a few lines:
as §1
(In general: Formazan colour is commonly taken as a measure of viable cells.)

The test system of a further assay is A549. Kind of assay: Cytotoxicity against human A549 cells assessed as cell growth inhibition after 72 hrs by MTT assay. The note with it: A549, 72 h. In a few lines:
as §1

The subject of a further assay is MCF7. Briefly: Cytotoxicity against human MCF7 cells assessed as cell growth inhibition after 72 hrs by MTT assay. The note with it: MCF7, 72 h. A digest of the protocol: as §1
The next assay relates to HeLa. Briefly: Cytotoxicity against human HeLa cells assessed as cell growth inhibition after 72 hrs by MTT assay. A digest of the protocol:
as §1

In brackets after ≈: the same amount, converted by molar mass.

In ChEMBL document CHEMBL3813688, “Synthesis, antitumor activity and mechanism of action of novel 1,3-thiazole derivatives containing hydrazide-hydrazone and carboxamide moiety” (Bioorg Med Chem Lett, 2016) one finds IC50 data, which are given here for 18 molecules.

For orientation: IC50 means the concentration that inhibits the measured activity by half.

As to `CN(C(=O)NC(=O)c1cccc(C(F)(F)F)c1)c1nc(C(F)(F)F)c(C(=O)N/N=C/c2cc(C(F)(F)F)cc(C(F)(F)F)c2)s1`, the IC50 came to 5.23 µg/mL (≈ 7.7 µM) in assay [1]; 5.38 µg/mL (≈ 7.92 µM) in the assay on HepG2; 8.2 µg/mL (≈ 12.1 µM) with A549; 6.08 µg/mL (≈ 8.95 µM) in the assay on MCF7; 5.34 µg/mL (≈ 7.86 µM) with HeLa.

In the case of `CN(C(=O)NC(=O)c1cccc([N+](=O)[O-])c1)c1nc(C(F)(F)F)c(C(=O)N/N=C/c2ccccc2C(F)(F)F)s1`, the IC50 in assay [1] worked out at 3.97 µg/mL (≈ 6.75 µM); in the assay on HepG2, 4.8 µg/mL (≈ 8.16 µM); with A549, 5.45 µg/mL (≈ 9.26 µM); with MCF7 it was 4.73 µg/mL (≈ 8.04 µM); in the assay on HeLa, 4.15 µg/mL (≈ 7.05 µM).

For `Cc1nc(N(C)C(=O)NC(=O)c2c(F)cccc2F)sc1C(=O)N/N=C/c1ccccc1`, in the assay on HepG2, the IC50 turned out to be 54.3 µg/mL (≈ 119 µM).

In the case of `CN(C(=O)NC(=O)c1c(Cl)cccc1Cl)c1nc(C(F)(F)F)c(C(=O)N/N=C/c2ccccc2C(F)(F)F)s1`, the IC50 in assay [1] worked out at 4.12 µg/mL (≈ 6.73 µM); in the assay with HepG2 it was 8.95 µg/mL (≈ 14.6 µM); with A549, 12 µg/mL (≈ 19.6 µM); in the assay with MCF7 it was 6.24 µg/mL (≈ 10.2 µM); in the assay on HeLa it was 5.23 µg/mL (≈ 8.54 µM).

Regarding `CN(C(=O)NC(=O)c1ccc(Cl)cc1Cl)c1nc(C(F)(F)F)c(C(=O)N/N=C/c2cccc(C(F)(F)F)c2)s1`, the IC50 in assay [1] is 6.11 µg/mL (≈ 9.98 µM); with HepG2 it was 11.2 µg/mL (≈ 18.3 µM); in the assay on A549 it was 10.5 µg/mL (≈ 17.2 µM); in the assay with MCF7, 10.7 µg/mL (≈ 17.5 µM); with HeLa it was 9.6 µg/mL (≈ 15.7 µM).

Consider `CN(C(=O)NC(=O)c1c(F)cccc1F)c1nc(C(F)(F)F)c(C(=O)N/N=C/c2ccc(C(F)(F)F)cc2)s1`, for which the IC50 in assay [1] was found to be 34.9 µg/mL (≈ 60.2 µM); in the assay with HepG2 it was 49.6 µg/mL (≈ 85.6 µM); with A549 it was 40.1 µg/mL (≈ 69.2 µM); in the assay with MCF7, 35.3 µg/mL (≈ 61 µM); in the assay with HeLa, 30.6 µg/mL (≈ 52.8 µM).

As for `Cc1nc(N(C)C(=O)NC(=O)c2c(F)cccc2F)sc1C(=O)N/N=C/c1ccccc1Cl`, in the assay on HepG2, the IC50 is greater than 100 µg/mL.

Consider `CN(C(=O)NC(=O)c1ccc(Cl)cc1Cl)c1nc(C(F)(F)F)c(C(=O)N/N=C/c2ccc(C(F)(F)F)cc2)s1`, for which the IC50 in assay [1] stood at 3.08 µg/mL (≈ 5.03 µM); in the assay with HepG2 it was 12.4 µg/mL (≈ 20.3 µM); with A549, 9.4 µg/mL (≈ 15.4 µM); in the assay with MCF7, 8.42 µg/mL (≈ 13.8 µM); with HeLa it was 7.99 µg/mL (≈ 13 µM).

Consider `CN(C(=O)NC(=O)c1cccc(C(F)(F)F)c1)c1nc(C(F)(F)F)c(C(=O)N/N=C/c2cccc(C(F)(F)F)c2)s1`, for which the IC50 came out at 4.6 µg/mL (≈ 7.52 µM) in assay [1]; 5.79 µg/mL (≈ 9.47 µM) in the assay with HepG2; 8.16 µg/mL (≈ 13.3 µM) in the assay on A549; 3.7 µg/mL (≈ 6.05 µM) in the assay with MCF7; 4.81 µg/mL (≈ 7.87 µM) with HeLa.

With `CN(C(=O)NC(=O)c1c(F)cccc1F)c1nc(C(F)(F)F)c(C(=O)N/N=C/c2cc(C(F)(F)F)cc(C(F)(F)F)c2)s1`, the IC50 in assay [1] came to 5.28 µg/mL (≈ 8.16 µM); in the assay with HepG2, 6.28 µg/mL (≈ 9.7 µM); in the assay on A549, 17.3 µg/mL (≈ 26.7 µM); with MCF7, 6.85 µg/mL (≈ 10.6 µM); in the assay on HeLa it was 5.62 µg/mL (≈ 8.68 µM).

As for `CN(C(=O)NC(=O)c1ccccc1F)c1nc(C(F)(F)F)c(C(=O)N/N=C/c2cccc(C(F)(F)F)c2)s1`, the IC50 amounted to 16.3 µg/mL (≈ 29.1 µM) in assay [1]; 20.3 µg/mL (≈ 36.2 µM) in the assay on HepG2; 19.4 µg/mL (≈ 34.6 µM) with A549; 20.5 µg/mL (≈ 36.6 µM) in the assay on MCF7; 19.1 µg/mL (≈ 34.1 µM) in the assay with HeLa.

In the case of `Cc1nc(N(C)C(=O)NC(=O)c2c(F)cccc2F)sc1C(=O)N/N=C/c1ccc(Cl)cc1Cl`, the IC50 in the assay with HepG2 is 70 µg/mL (≈ 133 µM).

With `CN(C(=O)NC(=O)c1cccc(C(F)(F)F)c1)c1nc(C(F)(F)F)c(C(=O)N/N=C/c2ccc(C(F)(F)F)cc2)s1`, the IC50 was determined as 4.22 µg/mL (≈ 6.9 µM) in assay [1]; 7.71 µg/mL (≈ 12.6 µM) with HepG2; 6.2 µg/mL (≈ 10.1 µM) in the assay on A549; 6.5 µg/mL (≈ 10.6 µM) in the assay with MCF7; 7.35 µg/mL (≈ 12 µM) with HeLa.

In the case of `COc1cc(/C=N/NC(=O)c2sc(N(C)C(=O)NC(=O)c3c(F)cccc3F)nc2C)cc(OC)c1OC`, the IC50 with HepG2 is greater than 100 µg/mL.

For `Cc1nc(N(C)C(=O)NC(=O)c2c(F)cccc2F)sc1C(=O)N/N=C/c1ccc(Cl)cc1`, the IC50 with HepG2 is greater than 100 µg/mL.

For `Cc1nc(N(C)C(=O)NC(=O)c2c(F)cccc2F)sc1C(=O)N/N=C/c1ccccc1F`, the IC50 with HepG2 is greater than 100 µg/mL.

With `Cc1nc(N(C)C(=O)NC(=O)c2c(F)cccc2F)sc1C(=O)N/N=C/c1ccc(F)cc1`, in the assay with HepG2, the IC50 is greater than 100 µg/mL.

As to `COc1ccc(/C=N/NC(=O)c2sc(N(C)C(=O)NC(=O)c3c(F)cccc3F)nc2C)cc1`, the IC50 in the assay with HepG2 turned out to be 22.7 µg/mL (≈ 46.5 µM).
